Compound activity deposited in PubChem BioAssay by several laboratories.
An excerpt weighted towards active compounds, which were near 1.5% of everything screened.
STAT1 blocker – inhibitors of IFN-gamma induced STAT1 signaling; NIH 3T3 STAT1-luciferase reporter, luminescence; inhibition, % at 5.5 µM; hit rate 0.35% among 200,000; AID 920;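 active means inhibition above a set limit, the mean inhibition across all tested compounds plus 3 SD, cut at about 34% in these data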;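 further: 0% = IFN-gamma with DMSO and 100% = IFN-gamma with 300 µM nifuroxazide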
Platelet DG rel – platelet dense granule release activity; human platelet-rich plasma, SFLLRN dense granule ATP release, luminescence; inhibition, %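 (compounds screened at 7.5 µM in platelet-rich plasma)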; hit rate 0.22% among 300,000;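 active means mean replicate score, as percent of positive control, at or above 50; inconclusive means mean below 50 but at least one replicate at or above 50; inactive means mean and every replicate below 50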
PPC-1+TRAIL kill – compounds killing PPC-1 cancer cells with TRAIL present (potentiator screen, no TRAIL-free arm); PPC-1 cells + TRAIL, ATPLite viability luminescence; cell killing (% activity), % at 4 µM or 5 µM; hit rate 0.41% among 220,000; AID 1443;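 active means cell killing above 50% in the first pass at 4 µM, then a duplicate retest at 5 µM averaging 50% or more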;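 further: plate controls were cells with TRAIL plus DMSO for no effect and medium-only wells lacking cells for full effect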
Hep lipid drop – hepatic lipid droplet formation modulation; hit rate 0.4% among 240,000; inhibition, % at 6.5 µM; AML12 mouse hepatocytes, oleate lipid droplets, BODIPY imaging;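 active means lipid droplet intensity inhibited by at least 50%, with more than 500 cells counted; inconclusive means wells with under 300 cells, treated as cytotoxic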
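material = mouse AML12 hepatocyte cell line, fixed after treatment | also added = 100 µM oleic acid challenge | doses = compound at 6.5 µM only | schedule = overnight exposure | technique = Image-based BODIPY and DAPI two-channel analysis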
STAT3 inh – inhibitors of IL-6 induced STAT3 signaling; U3A cells, IL-6 STAT3-luciferase reporter, luminescence; host cell line lacks STAT1; AID 862; hit rate 0.89% among 190,000; inhibition, % at 5.5 µM;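 active means inhibition above the mean inhibition across all screened compounds plus 3 SD, cut at about 44% in these data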;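 further: 0% = DMSO only wells and 100% = 100 µM nifuroxazide control wells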
H9c2 TAG inh – reduces triacylglycerol accumulation in H9c2 cells. Nile Red lipid (TAG) fluorescence; cells loaded with 200 µM oleic acid. inhibition, % at 12.5 µM. hit rate 0.66% among 230,000;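 active means pattern-corrected inhibition of lipid staining of at least 50% with the nuclear-stain viability signal not falling by more than 50%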;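 further: 0% = DMSO wells and 100% = triacsin C control wells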
H9c2 TAG conf – confirmation of triacylglycerol accumulation inhibitors | hit rate 71% among 990 | AID 651629 | H9c2 lipid accumulation, Nile Red fluorescence; cells loaded with 200 µM oleic acid | inhibition, % at 12.5 µM | shares compounds with H9c2 TAG inh;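 active means mean inhibition across replicates of 40% or more; inactive means mean inhibition below 40%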;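 further: plate controls were DMSO only wells for no effect and Triacsin C treated wells for full effect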
* hit, by the source's call; u = inconclusive; x = not tested or not shown; ! = not active in a repeat.

SMILES | STAT1 blocker | Platelet DG rel | PPC-1+TRAIL kill | Hep lipid drop | STAT3 inh | H9c2 TAG inh | H9c2 TAG conf
COC(=O)[C@]1(Cc2ccccc2)N[C@H](c2ccc(-c3cccc(Cl)c3)c(OC)c2)[C@@H]2C(=O)N(C)C(=O)[C@@H]21 | x | x | x | x | x | 55* | 45*
C[C@H](CO)N1C[C@H](C)[C@@H](CN(C)Cc2ccc(-c3ccccc3)cc2)Oc2c(NC(=O)Cc3ccccc3)cccc2C1=O | x | x | x | x | x | 50* | 59*
CCCCCC(=C/c1ccccc1)/C=N/Nc1ccc(S(=O)(=O)N2CCOCC2)cc1[N+](=O)[O-] | x | x | x | x | x | 83* | 81*
Cc1cccc2sc(NC(=O)CN(C)S(=O)(=O)c3ccc(Br)s3)nc12 | -2 | -2 | 13 | 35 | 0 | 52* | 40
CCn1ncc(/C=N/N=C2\CCC3C4CCc5cc(O)ccc5C4CCC23C)c1C (stereo unspecified) | 11 | 1 | -11 | 10 | 15 | 52* | 48*
CCn1c(=O)n(CC)c2cc(S(N)(=O)=O)ccc21 | -2 | -8 | 4 | x | 6 | 2 | x
COc1cc(NC(=O)c2nccnc2N)cc(C(=O)Nc2cccc(C(F)(F)F)c2)c1 | x | 1 | 3 | -5 | x | 61*! | 35
COc1ccc(NC(=O)C2Cc3c(-c4cccc(C(C)=O)c4)ccnc3O2)cc1 (stereo unspecified) | x | x | x | x | x | 54* | 38
CC1CCN(c2cc(N3CCC(C)CC3)c([N+](=O)[O-])cc2/C=C(\C#N)c2nn(-c3ccccc3)c(N)c2C#N)CC1 | -5 | 3 | 10 | x | 7 | 52* | 49*
O=C(Nc1ccc(C(=O)O)cc1)/C(=C\c1ccc2c(c1)OCO2)NC(=O)c1ccccc1Cl | x | x | x | x | x | 7 | x
O=C(c1ccc2c3c(cccc13)CC2)C1CCCN(Cc2ccncc2)C1 (stereo unspecified) | 18 | -9 | 16 | -55 | 34 | -27 | x
COc1cc(/C=C/CN2CCC(C(=O)NC(c3ccc(F)cc3)c3ccc4ccccc4n3)CC2)ccc1OC(C)=O (stereo unspecified) | x | x | x | x | x | 54* | 54*
Cc1ccc(Nc2nc(N)nc(CCl)n2)cc1 | x | 5 | 48 | 19 | x | 15 | x
N#Cc1cn(-c2ccccc2)nc1-c1ccc2c(c1)OCCO2 | -50 | -1 | 15 | 24 | -16 | 59* | 11
COc1ccc(CNC(=O)/C=C/c2ccc(OCCCF)cc2)cc1 | -7 | 10 | 24 | x | 6 | 56* | 31
Cc1nc2[nH]c(=O)n(O)c(=O)c2s1 | x | x | x | x | x | 2 | x
C=CC[C@@H](CC(=O)N(CCO)Cc1ccccc1)C(=O)N[C@H](COC(=O)[C@@H](CC=C)Cc1ccc(F)cc1)Cc1c[nH]c2ccccc12 | x | x | x | x | x | 62* | 63*
COc1cc(C#Cc2c(-c3cncn3C)n(C)c3ccc(-c4ccc5cc[nH]c5c4)cc23)cc(OC)c1 | x | x | x | x | x | 82* | 74*
CC(C)(C)c1ccc(CC(=O)N2CCC2(C)C(=O)NCc2cccs2)cc1 (stereo unspecified) | x | x | x | x | x | -12 | x
Cc1cc(/C=N/NC(=O)c2ccoc2C)cc(C)c1O | x | x | x | x | x | -8 | x
O=C(O)c1cc(NN=C2c3ccccc3-c3ccccc32)ccc1Cl | x | 25 | x | 16 | x | x | x
CCN1CCN(c2cc(C)c3cc(NC(=O)c4ccc(Br)o4)ccc3n2)CC1 | -1 | -2 | 13 | x | 16 | 58* | 37
O=c1nc(-c2ccccc2)c2ccccc2[nH]1 | -5 | -4 | 20 | 1 | 1 | -3 | x
COc1cc(C(=O)N2CCC2(C)C(=O)NC(C)C)cc(OC)c1OC (stereo unspecified) | x | x | x | x | x | 1 | x
CCCCNC(=O)C1(C)CCN1C(=O)c1ccc2sccc2c1 (stereo unspecified) | x | x | x | x | x | 1 | x
Cc1ccc(OC(=O)N(C)C[C@H]2OCc3cn(nn3)CCCC(=O)N([C@H](C)CO)C[C@@H]2C)cc1 | x | x | x | x | x | 4 | x
C[C@H](O)[C@@H]1CN2CCc3c([nH]c4ccc(-c5ccc6c(c5)OCO6)cc34)[C@@H]2C[C@@H]1N(C)C(=O)Nc1cc(Cl)cc(Cl)c1 | x | x | x | x | x | 70* | 89*
CCc1cnc(Nc2nc(C(N)c3ccccc3Cl)cs2)nc1 (stereo unspecified) | x | x | x | x | x | -8 | x
CCOc1ccccc1NC(=O)c1cc(=O)[nH]c2ccc(S(=O)(=O)N3CCOCC3)cc12 | x | x | x | x | x | 7 | x
